Reference: ChEMBL document CHEMBL4261658, “4-Hydroxy-3-nitro-5-ureido-benzenesulfonamides Selectively Target the Tumor-Associated Carbonic Anhydrase Isoforms IX and XII Showing Hypoxia-Enhanced Antiproliferative Profiles” (J Med Chem, 2018)

What was measured:
PC-3 [1] = test: Cytotoxicity against human PC3 cells assessed as cell viability at 100 uM after 48 hrs under normoxic conditions by MTT assay (reference value: 100%); assay type: functional; conditions: PC-3, 48 h, read-out: Activity
How it was run: (§1)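 Cells cultured in high-glucose DMEM with 20% FBS at 37 °C and 5% CO2, seeded at 1x10^4/well, then dosed 24 h later (0–200 μM) for 48 h. Hypoxia: 1% O2, 5% CO2, balance N2 in a hypoxic workstation; normoxia: 20% O2 in air, 5% CO2. MTT (1 mg/ml) for 30 min at 37 °C, formazan dissolved in DMSO, A550. Untreated control set to 100%; quadruplicates, ≥3 cell batches, mean ± S.E.M.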

HT-29 [2] = test: Cytotoxicity against human HT-29 cells assessed as reduction in cell viability after 48 hrs under normoxic conditions by MTT assay; assay type: functional, cell-based; conditions: for IC50: HT-29, 48 h; how it was run: as §1
PC-3 [3] = test: Cytotoxicity against human PC3 cells assessed as cell viability at 30 uM after 48 hrs under hypoxic conditions by MTT assay (reference value: 100%); assay type: functional; conditions: PC-3, 48 h, read-out: Activity; how it was run: as §1
MDA-MB-231 [4] = test: Cytotoxicity against human MDA-MB-231 cells assessed as cell viability at 30 uM after 48 hrs under hypoxic conditions by MTT assay (reference value: 100%); assay type: functional; conditions: MDA-MB-231, 48 h, read-out: Activity; how it was run: as §1
Carbonic anhydrase 9 = Carbonic anhydrase 9 (Homo sapiens, UniProt Q16790); test: Inhibition of carbonic anhydrase 9 (unknown origin) preincubated for 15 mins by stopped flow CO2 hydration assay
HT-29 [5] = test: Cytotoxicity against human HT-29 cells assessed as cell viability at 100 uM after 48 hrs under hypoxic conditions by MTT assay (reference value: 100%); assay type: functional; conditions: Homo sapiens, HT-29, 48 h; read-out: Activity; how it was run: as §1
MDA-MB-231 [6] = test: Cytotoxicity against human MDA-MB-231 cells assessed as cell viability at 200 uM after 48 hrs under normoxic conditions by MTT assay (reference value: 100%); assay type: functional; conditions: MDA-MB-231, 48 h, read-out: Activity; how it was run: as §1
Carbonic anhydrase 12 = Carbonic anhydrase 12 (Homo sapiens, UniProt O43570)
HT-29 [7] = test: Cytotoxicity against human HT-29 cells assessed as cell viability at 200 uM after 48 hrs under normoxic conditions by MTT assay (reference value: 100%); assay type: functional; conditions: Homo sapiens, HT-29, 48 h; read-out: Activity; how it was run: as §1
PC-3 [8] = test: Cytotoxicity against human PC3 cells assessed as reduction in cell viability after 48 hrs under normoxic conditions by MTT assay; assay type: functional, cell-based; conditions: for IC50: PC-3, 48 h; how it was run: as §1
MDA-MB-231 [9] = test: Cytotoxicity against human MDA-MB-231 cells assessed as cell viability at 100 uM after 48 hrs under hypoxic conditions by MTT assay (reference value: 100%); assay type: functional; conditions: MDA-MB-231, 48 h, read-out: Activity; how it was run: as §1
HT-29 [10] = test: Cytotoxicity against human HT-29 cells assessed as reduction in cell viability after 48 hrs under hypoxic conditions by MTT assay; assay type: functional, cell-based; conditions: for IC50: HT-29, 48 h; how it was run: as §1
HT-29 [11] = test: Cytotoxicity against human HT-29 cells assessed as cell viability at 30 uM after 48 hrs under normoxic conditions by MTT assay (reference value: 100%); assay type: functional; conditions: Homo sapiens, HT-29, 48 h; read-out: Activity; how it was run: as §1
MDA-MB-231 [12] = test: Cytotoxicity against human MDA-MB-231 cells assessed as reduction in cell viability after 48 hrs under normoxic conditions by MTT assay; assay type: functional, cell-based; conditions: for IC50: MDA-MB-231, 48 h; how it was run: as §1
PC-3 [13] = test: Cytotoxicity against human PC3 cells assessed as cell viability at 30 uM after 48 hrs under normoxic conditions by MTT assay (reference value: 100%); assay type: functional; conditions: PC-3, 48 h, read-out: Activity; how it was run: as §1
MDA-MB-231 [14] = test: Cytotoxicity against human MDA-MB-231 cells assessed as cell viability at 100 uM after 48 hrs under normoxic conditions by MTT assay (reference value: 100%); assay type: functional; conditions: MDA-MB-231, 48 h, read-out: Activity; how it was run: as §1
HT-29 [15] = test: Cytotoxicity against human HT-29 cells assessed as cell viability at 200 uM after 48 hrs under hypoxic conditions by MTT assay (reference value: 100%); assay type: functional; conditions: Homo sapiens, HT-29, 48 h; read-out: Activity; how it was run: as §1
HT-29 [16] = test: Cytotoxicity against human HT-29 cells assessed as cell viability at 100 uM after 48 hrs under normoxic conditions by MTT assay (reference value: 100%); assay type: functional; conditions: Homo sapiens, HT-29, 48 h; read-out: Activity; how it was run: as §1
PC-3 [17] = test: Cytotoxicity against human PC3 cells assessed as cell viability at 200 uM after 48 hrs under normoxic conditions by MTT assay (reference value: 100%); assay type: functional; conditions: PC-3, 48 h, read-out: Activity; how it was run: as §1
PC-3 [18] = test: Cytotoxicity against human PC3 cells assessed as cell viability at 200 uM after 48 hrs under hypoxic conditions by MTT assay (reference value: 100%); assay type: functional; conditions: PC-3, 48 h, read-out: Activity; how it was run: as §1
MDA-MB-231 [19] = test: Cytotoxicity against human MDA-MB-231 cells assessed as cell viability at 30 uM after 48 hrs under normoxic conditions by MTT assay (reference value: 100%); assay type: functional; conditions: MDA-MB-231, 48 h, read-out: Activity; how it was run: as §1
MDA-MB-231 [20] = test: Cytotoxicity against human MDA-MB-231 cells assessed as reduction in cell viability after 48 hrs under hypoxic conditions by MTT assay; assay type: functional, cell-based; conditions: for IC50: MDA-MB-231, 48 h; how it was run: as §1
PC-3 [21] = test: Cytotoxicity against human PC3 cells assessed as cell viability at 100 uM after 48 hrs under hypoxic conditions by MTT assay (reference value: 100%); assay type: functional; conditions: PC-3, 48 h, read-out: Activity; how it was run: as §1
HT-29 [22] = test: Cytotoxicity against human HT-29 cells assessed as cell viability at 30 uM after 48 hrs under hypoxic conditions by MTT assay (reference value: 100%); assay type: functional; conditions: Homo sapiens, HT-29, 48 h; read-out: Activity; how it was run: as §1
PC-3 [23] = test: Cytotoxicity against human PC3 cells assessed as reduction in cell viability after 48 hrs under hypoxic conditions by MTT assay; assay type: functional, cell-based; conditions: for IC50: PC-3, 48 h; how it was run: as §1
MDA-MB-231 [24] = test: Cytotoxicity against human MDA-MB-231 cells assessed as cell viability at 200 uM after 48 hrs under hypoxic conditions by MTT assay (reference value: 100%); assay type: functional; conditions: MDA-MB-231, 48 h, read-out: Activity; how it was run: as §1

Chain of Carbonic anhydrase 12 (O43570 whole entry): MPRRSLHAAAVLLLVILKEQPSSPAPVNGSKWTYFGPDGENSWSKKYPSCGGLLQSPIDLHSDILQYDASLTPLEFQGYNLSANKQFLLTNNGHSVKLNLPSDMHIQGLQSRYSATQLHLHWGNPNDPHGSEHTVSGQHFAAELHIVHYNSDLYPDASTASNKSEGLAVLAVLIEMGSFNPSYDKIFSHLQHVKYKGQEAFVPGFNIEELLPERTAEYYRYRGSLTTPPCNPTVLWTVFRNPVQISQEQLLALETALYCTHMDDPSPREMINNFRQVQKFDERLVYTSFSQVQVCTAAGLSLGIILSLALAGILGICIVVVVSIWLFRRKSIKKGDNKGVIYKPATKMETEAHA

Structure (SMILES)	viability at 100 µM (PC-3 [1])	Activity (HT-29 [2])	IC50 (HT-29 [2])	viability at 30 µM (PC-3 [3])	viability at 30 µM (MDA-MB-231 [4])	Ki (Carbonic anhydrase 9)	viability at 100 µM (HT-29 [5])	viability at 200 µM (MDA-MB-231 [6])	Ki (Carbonic anhydrase 12)	viability at 200 µM (HT-29 [7])	Activity (PC-3 [8])	IC50 (PC-3 [8])	viability at 100 µM (MDA-MB-231 [9])	Activity (HT-29 [10])	IC50 (HT-29 [10])	viability at 30 µM (HT-29 [11])	Activity (MDA-MB-231 [12])	IC50 (MDA-MB-231 [12])	viability at 30 µM (PC-3 [13])	viability at 100 µM (MDA-MB-231 [14])	other results
NS(=O)(=O)c1cc(NC(=O)Nc2c(F)c(F)c(F)c(F)c2F)c(O)c([N+](=O)[O-])c1	61.7%	Dose-dependent effect	> 200000 nM	63.2%	56.2%	290 nM	70.2%	60.2%	80 nM	99.6%	Dose-dependent effect	> 200000 nM	50.2%	Dose-dependent effect	> 200000 nM	106%	Dose-dependent effect	> 200000 nM	69%	66.7%	viability at 200 µM (HT-29 [15]): 65.3%; viability at 100 µM (HT-29 [16]): 102%; viability at 200 µM (PC-3 [17]): 60.2%; viability at 200 µM (PC-3 [18]): 50.6%; viability at 30 µM (MDA-MB-231 [19]): 95.7%; Activity (MDA-MB-231 [20]): Dose-dependent effect; IC50 (MDA-MB-231 [20]): 101000 nM; viability at 100 µM (PC-3 [21]): 53.2%; viability at 30 µM (HT-29 [22]): 75.6%; Activity (PC-3 [23]): Dose-dependent effect; IC50 (PC-3 [23]): > 200000 nM; viability at 200 µM (MDA-MB-231 [24]): 40.5%
Cc1cc(C)cc(NC(=O)Nc2cc(S(N)(=O)=O)cc([N+](=O)[O-])c2O)c1						530 nM			620 nM												
NS(=O)(=O)c1ccc(O)c([N+](=O)[O-])c1						120 nM			160 nM												
NS(=O)(=O)c1cc(O)c(O)c([N+](=O)[O-])c1						240 nM			90 nM												
NS(=O)(=O)c1cc(NC(=O)N[C@@H]2C(O)O[C@@H](CO)[C@H](O)[C@H]2O)c(O)c([N+](=O)[O-])c1 (stereo partly specified)						170 nM			160 nM												
Nc1cc(S(N)(=O)=O)cc([N+](=O)[O-])c1O	91.8%	Dose-dependent effect	> 200000 nM	81.8%	81.3%	210 nM	93.2%	78.8%	200 nM	105%	Dose-dependent effect	> 200000 nM	72.8%	Dose-dependent effect	> 200000 nM	95.7%	Dose-dependent effect	> 200000 nM	69.7%	81.4%	viability at 200 µM (HT-29 [15]): 100%; viability at 100 µM (HT-29 [16]): 107%; viability at 200 µM (PC-3 [17]): 92.3%; viability at 200 µM (PC-3 [18]): 55.3%; viability at 30 µM (MDA-MB-231 [19]): 93%; Activity (MDA-MB-231 [20]): Dose-dependent effect; IC50 (MDA-MB-231 [20]): > 200000 nM; viability at 100 µM (PC-3 [21]): 58.4%; viability at 30 µM (HT-29 [22]): 108%; Activity (PC-3 [23]): Dose-dependent effect; IC50 (PC-3 [23]): > 200000 nM; viability at 200 µM (MDA-MB-231 [24]): 60.2%
Cc1cc(C)[n+](-c2cc(S(N)(=O)=O)cc([N+](=O)[O-])c2O)c(C)c1.[O-][Cl+3]([O-])([O-])[O-]	58%	Dose-dependent effect	> 200000 nM	97.7%	98.9%	150 nM	62.5%	4%	220 nM	89.4%	Dose-dependent effect	140000 nM	111%	Dose-dependent effect	> 200000 nM	101%	Dose-dependent effect	< 30000 nM	77.4%	2.9%	viability at 200 µM (HT-29 [15]): 59.4%; viability at 100 µM (HT-29 [16]): 97.2%; viability at 200 µM (PC-3 [17]): 50.3%; viability at 200 µM (PC-3 [18]): 88.9%; viability at 30 µM (MDA-MB-231 [19]): 40.7%; Activity (MDA-MB-231 [20]): Dose-dependent effect; IC50 (MDA-MB-231 [20]): > 200000 nM; viability at 100 µM (PC-3 [21]): 104%; viability at 30 µM (HT-29 [22]): 72.2%; Activity (PC-3 [23]): Dose-dependent effect; IC50 (PC-3 [23]): > 200000 nM; viability at 200 µM (MDA-MB-231 [24]): 98.3%
NS(=O)(=O)c1cc(NC(=O)c2ccccc2)c(OC(=O)c2ccccc2)c([N+](=O)[O-])c1						130 nM			300 nM												
